Assay results reported in ChEMBL document CHEMBL4177770, “Discovery of MK-6169, a Potent Pan-Genotype Hepatitis C Virus NS5A Inhibitor with Optimized Activity against Common Resistance-Associated Substitutions” (J Med Chem, 2018).
Residue numbers refer to the chain shown, from its start.

What was measured:
[1] = molecular target: T1, Nonstructural protein 5A (Hepatitis C virus) (UniProt Q5L478); assay: Inhibition of NS5A in HCV genotype 1a infected in HuH7 replicon cells assessed as decrease in viral replication after 3 days by RT-PCR method; type: cell-based; conditions: Hepatitis C virus subtype 1a
T1 sequence (whole entry): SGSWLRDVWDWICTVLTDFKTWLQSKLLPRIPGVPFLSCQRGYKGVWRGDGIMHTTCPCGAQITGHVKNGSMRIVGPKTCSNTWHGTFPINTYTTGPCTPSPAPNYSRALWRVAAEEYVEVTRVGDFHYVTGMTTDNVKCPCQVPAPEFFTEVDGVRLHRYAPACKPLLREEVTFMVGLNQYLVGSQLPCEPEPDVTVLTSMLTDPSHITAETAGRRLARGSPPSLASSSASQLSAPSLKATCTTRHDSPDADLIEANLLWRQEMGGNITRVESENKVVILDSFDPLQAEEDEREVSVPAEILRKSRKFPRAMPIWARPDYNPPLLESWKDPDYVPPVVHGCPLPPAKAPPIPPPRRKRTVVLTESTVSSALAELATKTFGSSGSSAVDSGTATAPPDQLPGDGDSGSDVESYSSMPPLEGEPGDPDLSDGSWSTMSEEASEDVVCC

[2] = molecular target: T1, Nonstructural protein 5A (Hepatitis C virus); assay: Inhibition of NS5A in HCV genotype 1b infected in HuH7 replicon cells assessed as decrease in viral replication after 3 days by RT-PCR method; type: cell-based; conditions: Hepatitis C virus subtype 1b
[3] = molecular target: T1, Nonstructural protein 5A (Hepatitis C virus); assay: Inhibition of NS5A L31M mutant in HCV genotype 2b infected in HuH7 replicon cells assessed as decrease in viral replication after 3 days by RT-PCR method; type: cell-based; conditions: Hepatitis C virus subtype 2b
[4] = molecular target: T1, Nonstructural protein 5A (Hepatitis C virus); assay: Inhibition of NS5A in HCV genotype 3a infected in HuH7 replicon cells assessed as decrease in viral replication after 3 days by RT-PCR method; type: cell-based; conditions: Hepatitis C virus subtype 3a
[5] = molecular target: T1, Nonstructural protein 5A (Hepatitis C virus); assay: Inhibition of NS5A in HCV genotype 4a infected in HuH7 replicon cells assessed as decrease in viral replication after 3 days by RT-PCR method; type: cell-based; conditions: Hepatitis C virus subtype 4a
[6] = tested on: T2, Nonstructural protein 5A (Hepatitis C virus), Q5L478 [Y93H]; assay: Inhibition of NS5A Y93H mutant in HCV genotype 1a infected in HuH7 replicon cells assessed as decrease in viral replication after 3 days by RT-PCR method; type: cell-based; conditions: Hepatitis C virus subtype 1a
T2 sequence (whole entry): T1 sequence (whole entry) with Y93H

[7] = molecular target: T1, Nonstructural protein 5A (Hepatitis C virus); assay: Inhibition of NS5A L31V mutant in HCV genotype 1a infected in HuH7 replicon cells assessed as decrease in viral replication after 3 days by RT-PCR method; type: cell-based; conditions: Hepatitis C virus subtype 1a
[8] = Half life in Wistar Han rat at 2 mg/kg, iv by LC/MS method; type: ADME, organism-based; conditions: in vivo
Summary of the method: (§1)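 Male Wistar Han rats, two per group, dosed IV at 2 mg/kg in 60% PEG200. Plasma was obtained by centrifuging the blood, and compound concentrations were measured by LC/MS.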

[9] = Clearance in Wistar Han rat at 2 mg/kg, iv by LC/MS method; type: ADME, organism-based; conditions: in vivo; summary of the method: as §1
[10] = AUC in Wistar Han rat at 10 mg/kg, po by LC/MS method; type: ADME, organism-based; conditions: in vivo
Summary of the method: (§2)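 Male Wistar Han rats, two per dosing group, dosed orally at 10 mg/kg in 10% TWEEN. Plasma was separated from collected blood by centrifugation and analysed by LC/MS.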

[11] = Cmax in Wistar Han rat at 10 mg/kg, po by LC/MS method; type: ADME, organism-based; set-up: dose 10 mg/kg, route oral; conditions: in vivo; summary of the method: as §2
[12] = Drug level in Wistar Han rat at 10 mg/kg, po measured at 24 hrs by LC/MS method; type: ADME, organism-based; conditions: in vivo, read-out: Drug uptake; summary of the method: as §2
[13] = Oral bioavailability in Wistar Han rat at 10 mg/kg by LC/MS method; type: ADME, organism-based; conditions: in vivo; summary of the method: as §2

Compound	EC90 [1] [pM]	EC90 [2] [pM]	EC90 [3] [nM]	EC90 [4] [pM]	EC90 [5] [pM]	EC90 [6] [nM]	EC90 [7] [pM]	half-life [8] [min]	clearance [9] [mL/min/kg]	AUC [10] [µM·h]	Cmax [11] [nM]	concentration at 24 h [12] [nM]	bioavailability [13] [%]
COC(=O)N[C@H](C(=O)N1CCC[C@H]1c1ncc(-c2cc(F)c3c(c2)O[C@@H](c2ccc(C4CC4)s2)n2c-3cc3cc(-c4cnc([C@@H]5CCCN5C(=O)[C@@H](NC(=O)OC)C5CC6CCC(C5)O6)[nH]4)ccc32)[nH]1)C(C)C (some centres not stated)	5	4	0.019	12	8	0.028	6	234	13	0.33	24	3	2.5
COC(=O)N[C@H](C(=O)N1CCC[C@H]1c1ncc(-c2cc(F)c3c(c2)O[C@@H](c2ccc(C(C)C)s2)n2c-3cc3cc(-c4cnc([C@@H]5CCCN5C(=O)[C@@H](NC(=O)OC)[C@@H]5CCOC(C)(C)C5)[nH]4)ccc32)[nH]1)C(C)C	4	5	0.038	6	6	0.036	4	576	5	0.8	100	4	2.7
COC(=O)N[C@H](C(=O)N1CCC[C@H]1c1ncc(-c2cc(F)c3c(c2)O[C@@H](c2ccc(C4CC4)s2)n2c-3cc3cc(-c4cnc([C@@H]5CCCN5C(=O)[C@@H](NC(=O)OC)C5CC(C)(C)OC(C)(C)C5)[nH]4)ccc32)[nH]1)C(C)C	4	2	0.073	7	4	0.047	4	462	7	0.7	76	5	3.1
CCCc1ncc([C@@H]2Oc3cc(-c4cnc([C@@H]5CCCN5C(=O)[C@@H](NC(=O)OC)C(C)C)[nH]4)cc(F)c3-c3cc4cc(-c5cnc([C@@H]6CCCN6C(=O)[C@@H](NC(=O)OC)[C@@H]6CCOC(C)(C)C6)[nH]5)ccc4n32)s1	4	5	0.015	8	6	0.018	6	270	21	0.08	20	1	1
COC(=O)N[C@H](C(=O)N1CCC[C@H]1c1ncc(-c2cc(F)c3c(c2)O[C@@H](c2ccc(C4CC4)s2)n2c-3cc3cc(-c4cnc([C@@H]5CCCN5C(=O)[C@@H](NC(=O)OC)[C@H]5CCOC(C)(C)C5)[nH]4)ccc32)[nH]1)C(C)C	4	7	0.027	9	7	0.018	2	312	11	0.24	25	1	1.6
CCc1ccc([C@@H]2Oc3cc(-c4cnc([C@@H]5CCCN5C(=O)[C@@H](NC(=O)OC)[C@@H]5CCOC(C)(C)C5)[nH]4)cc(F)c3-c3cc4cc(-c5cnc([C@@H]6CCCN6C(=O)[C@@H](NC(=O)OC)C(C)C)[nH]5)ccc4n32)s1	33	67	0.349	82	106	0.155	46	354	9	0.23	20	2	1.2
COC(=O)N[C@H](C(=O)N1CCC[C@H]1c1ncc(-c2cc(F)c3c(c2)O[C@@H](c2ccc(C4CC4)s2)n2c-3cc3cc(-c4cnc([C@@H]5CCCN5C(=O)[C@@H](NC(=O)OC)C5CCO[C@H](C)C5)[nH]4)ccc32)[nH]1)C(C)C (some centres not stated)	4	4	0.014	7	10	0.009	3	282	11	0.21	25	1	1.4
CCc1ncc([C@@H]2Oc3cc(-c4cnc([C@@H]5CCCN5C(=O)[C@@H](NC(=O)OC)C(C)C)[nH]4)cc(F)c3-c3cc4cc(-c5cnc([C@@H]6CCCN6C(=O)[C@@H](NC(=O)OC)[C@@H]6CCOC(C)(C)C6)[nH]5)ccc4n32)s1	6	5	0.041	6	4	0.017	5	318	29	0.05	10	1	0.8
COC(=O)N[C@H](C(=O)N1CCC[C@H]1c1ncc(-c2cc(F)c3c(c2)O[C@@H](c2cc4c(s2)CCC4)n2c-3cc3cc(-c4cnc([C@@H]5CCCN5C(=O)[C@@H](NC(=O)OC)[C@@H]5CCOC(C)(C)C5)[nH]4)ccc32)[nH]1)C(C)C	5	6	0.043	9	6	0.117	6	258	9	1.9	290	6	10.2
